Among the data in ChEMBL document CHEMBL3244375, “Hypolipidemic arylthioalkanoic acids” (J Med Chem, 1977) are Activity, deltaRm and LD50 values, retold here.

Data set [1] concerns Rattus norvegicus. Kind of data set: Hypolipidemic activity in Sprague-Dawley rat assessed as reduction in serum triglyceride level at 0.125 % compound administered in diet for 14 days relative to control. Type of data set: functional. Details: scale not given: the % may be the effect or the level left. The essentials:
(§1)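 Test compound mixed into feed, given ad libitum to rats for 14 days; controls received feed alone. Rats then weighed and killed by decapitation; blood collected and serum cholesterol and triglycerides measured by previously described methods. Data reported as mg% serum with SD per group, % change versus control; significance by Student's t test. Dose-response groups of eight rats.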

In data set [2] the test system is Rattus norvegicus. As to the kind of experiment: Hypolipidemic activity in Sprague-Dawley rat assessed as reduction in serum cholesterol level at 0.125 % compound administered in diet for 14 days relative to control. Type of data set: functional. Details: scale not given: the % may be the effect or the level left. The essentials: as §1
In data set [3] the test system is Rattus norvegicus. Kind of data set: Toxicity in Sprague-Dawley rat assessed as increase in liver weight at 0.125 % compound administered in diet for 14 days relative to control. The class given is organism-based. The note with it: in vivo, po, 336 h. The essentials:
(§2)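 Rats fed compound-containing diet ad libitum for 14 days alongside feed-only controls, eight rats per group in the dose-response study. At sacrifice by decapitation, liver removed and weighed. Change from controls scored semi-quantitatively, each + or − sign representing about a 10% change.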

Data set [4] concerns Rattus norvegicus. Kind of data set: Hypolipidemic activity in Sprague-Dawley rat assessed as reduction in serum triglyceride level at 0.25 % compound administered in diet for 14 days relative to control. The class given is functional. Details: scale not given: the % may be the effect or the level left. The essentials: as §1
For data set [5], the system named is Rattus norvegicus. As to the kind of experiment: Toxicity in Sprague-Dawley rat assessed as increase in liver weight at 0.25 % compound administered in diet for 14 days relative to control. The conditions noted are these: in vivo, po, 336 h. Type of data set: organism-based. The essentials: as §2
Data set [6] has as its system Rattus norvegicus. As to the kind of experiment: Hypolipidemic activity in Sprague-Dawley rat assessed as reduction in serum cholesterol level at 0.25 % compound administered in diet for 14 days relative to control. On the set-up: scale not given: the % may be the effect or the level left. Type of data set: functional. The essentials: as §1
A short description of data set [7]: Retardation factor of the compound by thin layer chromatography. The class given is physicochemical.
The test system of data set [8] is Rattus norvegicus. As to the kind of experiment: Toxicity in Sprague-Dawley rat assessed as mortality at 0.125 % compound administered in diet for 14 days relative to control. Type of data set: organism-based. The note with it: in vivo, po, 336 h. The essentials: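 Compound mixed into rat feed and given ad libitum for 14 days; control groups received feed alone. At the end of the period, animals were weighed and killed by decapitation, blood was collected, and the liver was removed and weighed.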

Data set [9] has as its system Rattus norvegicus. Kind of data set: Hypolipidemic activity in Sprague-Dawley rat assessed as reduction in serum cholesterol level at 0.06 % compound administered in diet for 14 days relative to control. Details: scale not given: the % may be the effect or the level left. The class given is functional. The essentials:
as §1

The nature of data set [10]: Toxicity in mouse. The class given is organism-based. The conditions noted are these: in vivo.
The test system of data set [11] is Rattus norvegicus. As to the kind of experiment: Hypolipidemic activity in Sprague-Dawley rat assessed as reduction in serum cholesterol level at 0.03 % compound administered in diet for 14 days relative to control. On the set-up: scale not given: the % may be the effect or the level left. The class given is functional. The essentials:
as §1

Data set [12] deals with Rattus norvegicus. Kind of data set: Hypolipidemic activity in Sprague-Dawley rat assessed as reduction in serum triglyceride level at 0.03 % compound administered in diet for 14 days relative to control. The class given is functional. Details: scale not given: the % may be the effect or the level left. The essentials: as §1
Data set [13] relates to Rattus norvegicus. As to the kind of experiment: Hypolipidemic activity in Sprague-Dawley rat assessed as reduction in serum triglyceride level at 0.06 % compound administered in diet for 14 days relative to control. Type of data set: functional. On the set-up: scale not given: the % may be the effect or the level left. The essentials:
as §1

Data set [14] can be described thus: Toxicity in rat. Type of data set: organism-based. The note with it: in vivo.

As to `CCCCC(C(=O)OCC)c1cc(C(C)(C)C)c(O)c(C(C)(C)C)c1` (configuration not stated), the results for the Activity in data set [1] and in data set [2] were -10% and -2%, respectively.

As for `CCCCCCC(C)(Sc1cc(C(C)(C)C)cc(C(C)(C)C)c1)C(=O)O` (configuration not stated), the figures for the Activity in [3], in data set [1] and in data set [2] were 30%, -68% and -38%, respectively.

Turning to `CCC(Sc1cc(C(C)(C)C)c(O)c(C(C)(C)C)c1)C(=O)O` (configuration not stated), the Activity in data set [4] is given as -74%; in [5], 40%; in data set [6], -37%.

For the compound `CC(C)(Sc1cc(C(C)(C)C)cc(C(C)(C)C)c1)C(=O)O`, the Activity in [3] is listed as 30%; in [1] it was -63%; in data set [2] it was -31%.

As to `CCCC(C)(Sc1cc(C(C)(C)C)cc(C(C)(C)C)c1)C(=O)O` (configuration not stated), the Activity is 40% in data set [3], -80% in data set [1] and -29% in [2].

As for `CCOC(=O)C(C)(C)Sc1cc(C(C)(C)C)c(O)c(C(C)(C)C)c1`, the values for the Activity in data set [4], in data set [5] and in data set [6] were -60%, 20% and -23%, respectively.

With `CCOC(=O)C(CC)Sc1cc(C(C)(C)C)c(O)c(C(C)(C)C)c1` (configuration not stated), the Activity in data set [4] is listed as -55%; in data set [5], 10%; in data set [1] it was -43%; in data set [6], -5%; in data set [2], 13%.

With `CCCCC(Sc1ccc(C)cc1)C(=O)O` (configuration not stated), the deltaRm in data set [7] was 0.23. The Activity was 0% in [3], -23% in data set [1] and -11% in data set [2].

As to `CCCCCC(Sc1cc(C(C)(C)C)c(O)c(C(C)(C)C)c1)C(=O)O` (configuration not stated), the Activity in [4] was -53%; in [5], 10%; in data set [6] it was -24%.

As to `CCCCC(C(=O)O)c1cc(C(C)(C)C)c(O)c(C(C)(C)C)c1` (configuration not stated), the Activity was -24% in [1] and -20% in data set [2].

Take `CCCCCC(C)(Sc1cc(C(C)(C)C)c(O)c(C(C)(C)C)c1)C(=O)O` (configuration not stated): the Activity is listed as 10% in data set [3], -60% in data set [1] and -10% in data set [2].

`CCCCCC(C)(Sc1cc(C(C)(C)C)cc(C(C)(C)C)c1)C(=O)O` (configuration not stated): the Activity is listed as 20% in data set [3], -73% in data set [1] and -27% in [2].

Take `CC(C)(Sc1cc(C(C)(C)C)c(O)c(C(C)(C)C)c1)Sc1cc(C(C)(C)C)c(O)c(C(C)(C)C)c1` [PROBUCOL]: the Activity in data set [4] is recorded as -33%; in data set [5] it was 0%; in data set [6], 38%.

Turning to `CC(Oc1cc(C(C)(C)C)c(O)c(C(C)(C)C)c1)C(=O)O` (configuration not stated), the Activity entry in data set [8] was “Toxic”.

As for `CCCCC(Sc1ccc(Cl)cc1)C(=O)O` (configuration not stated), the deltaRm in data set [7] was determined as 0.25. Moreover, the Activity in data set [3] is 0%; in data set [1] it was -41%; in [2], -16%.

On to `CCOC(=O)C(C)(C)Oc1ccc(Cl)cc1` [CLOFIBRATE], for which the Activity in [4] is -50%; in data set [5], 20%; in data set [6] it was -28%.

Consider `CCCCCCC(C)(Sc1cc(C(C)(C)C)c(O)c(C(C)(C)C)c1)C(=O)O` (configuration not stated), for which the results for the Activity in [3], in data set [1] and in data set [2] were 10%, -73% and 17%, respectively.

`CCCCC(Sc1cc(C(C)(C)C)cc(C(C)(C)C)c1)C(=O)O` (configuration not stated): in data set [7], the deltaRm was found to be 1.18. The Activity in data set [4] is reported as -41%; in data set [3], 20%; in data set [1], -58%; in data set [6], -20%; in data set [2], -23%.

As to `CCCC(Sc1cc(C(C)(C)C)c(O)c(C(C)(C)C)c1)C(=O)O` (configuration not stated), the Activity is on record as 30% in [3], -72% in data set [1] and -3% in data set [2].

`CCCCC(Sc1ccccc1)C(=O)O` (configuration not stated) had a deltaRm in data set [7] of 0. In addition, the figures for the Activity in data set [3], in data set [1] and in data set [2] were 0%, -37% and -16%, respectively.

For the compound `CCCC(Sc1cc(C(C)(C)C)c(O)c(C(C)(C)C)c1)C(=O)OCC` (configuration not stated), the Activity in data set [4] is -54%; in data set [5], 0%; in data set [6], 0%.

On to `CCC(Oc1cc(C(C)(C)C)c(O)c(C(C)(C)C)c1)C(=O)O` (configuration not stated), for which the Activity in data set [1] amounted to 38%; in data set [2], 6%.

For `CC(C)(C)c1cc(SCC(=O)O)cc(C(C)(C)C)c1O`, in [6], the Activity was -16%.

Turning to `CCCCC(Sc1ccc(OC)cc1)C(=O)O` (configuration not stated), the deltaRm in data set [7] is reported as 0.08. Further, the Activity in data set [3] is reported as 0%; in [1] it was -45%; in [2], -12%.

`CCCCC(Sc1cc(C2CCCC2)c(O)c(C2CCCC2)c1)C(=O)O` (configuration not stated) showed a deltaRm in data set [7] of 0.94. The Activity entry is reported as “Non-toxic” in data set [3], -16% in data set [1] and -11% in data set [2].

Regarding `CCCCC(Oc1cc(C(C)(C)C)c(O)c(C(C)(C)C)c1)C(=O)O` (configuration not stated), the Activity in data set [3] is 20%; in data set [1] it was -38%; in [2], -7%.

As to `CC(C)(C)c1cc(OCC(=O)O)cc(C(C)(C)C)c1O`, the Activity in data set [1] is recorded as -50%; in [2] it was 13%.

The LD50 is the dose at which mortality reaches 50%. Compound `CCCCC(Sc1cc(C(C)(C)C)c(O)c(C(C)(C)C)c1)C(=O)O` (racemic) gave a deltaRm in [7] of 0.96. Further, the Activity in data set [4] is listed as -69%; in [9] it was -28%; in [3] it was 10%; in [11], -21%; in [5], 20%; in data set [1], -66%. In addition, the Activity in data set [12] is -35%; in data set [13] it was -61%; in [6] it was -30%; in data set [2], -32%. Besides, the LD50 in data set [10] was 5000 mg/kg; in [14], 7200 mg/kg.

Take `CCCCC(C)(Sc1cc(C(C)(C)C)c(O)c(C(C)(C)C)c1)C(=O)O` (configuration not stated): the Activity is given as 20% in [3], -66% in [1] and 8% in data set [2].

Turning to `CCC(C)(Sc1cc(C(C)(C)C)c(O)c(C(C)(C)C)c1)C(=O)O` (configuration not stated), the Activity is -80% in data set [4], 40% in [5] and -32% in data set [6].

As to `CCCCC(Sc1cc(C2CCCCC2)c(O)c(C2CCCCC2)c1)C(=O)O` (configuration not stated), the deltaRm in data set [7] is 1.1. Further, the figures for the Activity entry in [3], in data set [1] and in data set [2] were “Non-toxic”, 5% and -3%, respectively.

As for `CCCC(C)(Sc1cc(C(C)(C)C)c(O)c(C(C)(C)C)c1)C(=O)O` (configuration not stated), the Activity in data set [3] was 30%; in data set [1], -55%; in data set [2], 12%.

For the compound `CC(C)(Sc1cc(C(C)(C)C)c(O)c(C(C)(C)C)c1)C(=O)O`, the Activity in data set [4] is recorded as -66%; in data set [5], 40%; in data set [6], -21%.

In turn, `CCCCC(Sc1ccc(Br)c(C)c1)C(=O)O` (configuration not stated) had a deltaRm in [7] of 0.51. In addition, the Activity was 20% in data set [3], -49% in data set [1] and -17% in data set [2].

`CCCCC(C(=O)O)S(=O)(=O)c1cc(C(C)(C)C)c(O)c(C(C)(C)C)c1` (configuration not stated): the Activity in data set [4] is -44%; in data set [3], 20%; in data set [1], -36%; in data set [6], -17%; in [2] it was -14%.

With `CC(Sc1cc(C(C)(C)C)c(O)c(C(C)(C)C)c1)C(=O)O` (configuration not stated), the Activity in [4] was -78%; in data set [5], 30%; in data set [6], -32%.

`CCCCC(Oc1cc(C(C)(C)C)c(O)c(C(C)(C)C)c1)C(=O)OCC` (configuration not stated): the Activity is 10% in [3], -28% in [1] and -13% in data set [2].
